MrgX1 antagonist = human MrgX1 receptor antagonism, primary screen; MRGX1-HEK293 calcium flux, Fluo-4, BAM8-22 antagonism; active compounds read low; B-score at 10 µM; 310,000 tested, 1.3% active;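 active = calcium-response B-score plate-corrected more than 3 library SD below zero, starting fluorescence within 5 deviations, no agonist response on first addition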;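 note: peak minus trough fluorescence over baseline after final BAM8-22 challenge near maximal dose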
Target sequence (Q96LB2 whole entry, looked up): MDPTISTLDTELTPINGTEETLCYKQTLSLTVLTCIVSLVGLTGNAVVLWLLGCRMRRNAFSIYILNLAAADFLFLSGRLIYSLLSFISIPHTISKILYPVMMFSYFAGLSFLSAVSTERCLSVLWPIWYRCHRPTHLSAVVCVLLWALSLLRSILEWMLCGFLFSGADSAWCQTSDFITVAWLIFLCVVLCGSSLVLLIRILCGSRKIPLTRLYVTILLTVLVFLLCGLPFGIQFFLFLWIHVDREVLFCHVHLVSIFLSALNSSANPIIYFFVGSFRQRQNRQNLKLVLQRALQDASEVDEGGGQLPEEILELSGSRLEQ
MrgX1 PAM = human MrgX1 positive allosteric modulation, primary screen. 310,000 tested, 0.63% active. AID 588675. Q96LB2. B-score at 10 µM. MrgX1-HEK293, Fluo-4 calcium flux, FDSS; active compounds read high;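 active = plate-corrected calcium response at least 3 library SD above typical, normal starting fluorescence, not activating the receptor alone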;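 note: compound read alongside a low EC10 to EC30 dose of BAM8-22 agonist; peak minus trough fluorescence over baseline measured at the second addition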
RGS4 block = human RGS4 inhibition. P49798. HEK293 M3R/RGS4 inducible, Fluo-4 calcium flux; active compounds read high; triggered by carbachol at its EC20. B-score at 10 µM. 310,000 tested, 0.45% active. AID 463165;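 active = B-score, a plate-corrected calcium signal, over three deviations above library mean, with baseline fluorescence within five deviations of library mean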;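 note: RGS4 expression induced by doxycycline in cells with stable M3 receptor; B-score is computed from the integrated fluorescence ratio over baseline after carbachol; higher B-score means a larger calcium signal and so more RGS4 inhibition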
MrgX1 ag = activates human MrgX1 receptor signaling | B-score at 10 µM | 310,000 tested, 0.44% active | MrgX1-HEK293 cells, Fluo-4 calcium fluorescence, agonist mode; active compounds read high;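 active = calcium response B-score plate-corrected fluorescence ratio at least 3 library SD, with starting fluorescence B-score inside 5 SD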
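Test system: HEK293 cells stably expressing human MrgX1 receptor; amount: 15,000 cells per well; doses: compound delivered in addition one of three; times: overnight plating before 1 h dye loading; detection: Fluo-4 NW calcium-flux fluorescence, kinetic read; read-out basis: B-scored fluorescence response ratio; controls: positive and negative controls per plate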
RGS4 pot = potentiators or activators of RGS4; B-score at 10 µM; AID 463111; 310,000 tested, 0.92% active; HEK293 M3R/inducible RGS4, carbachol calcium flux Fluo4; active compounds read low;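 active = B-score of the integrated calcium signal more than 4 SD below the library mean, with starting fluorescence not abnormally high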;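 note: negative B-score means reduced calcium response which marks RGS4 activation or potentiation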
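Also added: carbachol at ECmax as muscarinic agonist stimulus; Assay system: HEK293 cells with stable M3R and inducible RGS4; Timing: overnight RGS4 induction, 30 min dye load 37 °C, 20 min compound RT; Measured by: Fluo4-AM (2 µM) calcium-flux fluorescence, kinetic read.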
The depositor's hits bear a star; i = inactive; / = no result given. Most compounds without a hit are left out; they make up all but 3.5% or so of the library.

SMILES	MrgX1 antagonist	MrgX1 PAM	RGS4 block	MrgX1 ag	RGS4 pot
Cc1cc(F)ccc1NC(=O)C1CCCO1 (centres undefined)	i	i	i	i	i
COc1ccccc1CNC(=O)c1cc(C)nn1-c1ccccc1	i	i	i	i	i
Cc1ccccc1-c1cc(C(=O)Nc2sc(C)c(C)c2C(N)=O)c2ccccc2n1	i	i	6.2*	i	i
N#CCC(N)=C(C#N)C#N	-7.2*	i	i	i	i
CC(=O)c1cn(-c2ccc(Cl)cc2)c(=O)n(Cc2ccc(F)cc2)c1=O	-7.9*	i	i	i	i
O=C(O)COc1ccc(/C=N/NC(=O)C2CCCN2S(=O)(=O)c2ccc(Cl)cc2)cc1 (centres undefined)	i	i	i	i	i
CC(=O)Nc1ccc(SCC(=O)OCC(=O)NC(=O)NCCC(C)C)cc1	-7.3*	i	i	i	i
COc1ccc(OC)c(/C=N/NC(=O)c2ccc(N(C)S(=O)(=O)c3ccccc3)cc2)c1	i	7*	i	i	i
CC(=O)c1c(C)[nH]c(C(=O)OCCOc2ccccc2)c1C	i	i	i	i	i
COc1ccccc1OC(C)C(=O)Nc1ccccc1C(=O)NCC1CCCO1 (centres undefined)	i	i	i	i	i
C#CCOCCOCCOCCNc1nc(N2CCN(C(=O)CCCCCCCCCCNC(=O)[C@@H](CCC(=O)O)n3cc(CCCCCN)nn3)CC2)nc(N2CCN(C(=O)CCCCCCCCCCNC(=O)[C@H](CO)n3cc(CCCCCN)nn3)CC2)n1	i	i	/	i	/
OC(CN1CCCCCC1)CN(c1ccccc1)c1ccccc1 (centres undefined)	i	i	i	i	i
CCOC(=O)c1c(NC(C)=O)sc2c(OCC(O)CN(CC)CC)c(Br)ccc12 (centres undefined)	i	i	i	i	-7.6*
Cc1cc(N2CCCC2)nc(N2C3CCC2CC(O)(c2ccc(F)cc2)C3)n1 (centres undefined)	i	8*	i	i	i
Cc1ccc(S(=O)(=O)CC(=O)N2CCN(c3ccc(F)cc3)CC2)cc1	i	i	i	i	i
Cc1nn(-c2ccccc2)c(Cl)c1/C=N/NC(=O)c1ccc(NS(=O)(=O)c2cccs2)cc1	i	11*	i	i	i
C/C(CC(=O)NC12CC3CC(CC(C3)C1)C2)=N\NC(=O)c1ccc(F)cc1	i	i	i	i	i
CC(C)Cn1cnc2c(c(-c3ccccc3)c(-c3ccccc3)n2Cc2ccco2)c1=N	i	i	i	i	-11*
O=C(/C=C/Nc1ccc(Br)cc1F)c1ccccc1	-6*	i	i	i	i
CCCCn1c(N)c(N(CC(C)C)C(=O)CSCc2ccc(Cl)c(Cl)c2)c(=O)[nH]c1=O	i	i	i	i	i
C=CCn1c(CCCNC(=O)C(C)(C)C)nc2ccccc21	i	i	i	i	i
C/C(=N/NC(=O)c1ccncc1)C1=C(O)CC(C)(C)CC1=O	-4.7*	i	i	i	i
Cc1ccc(CNC(=O)c2oc3ccc(S(=O)(=O)N4CCC5(CC4)OCCO5)cc3c2C)cc1	i	i	i	i	-8.4*
Cc1c(NC(=S)NC(=O)C2CCCCC2)c(=O)n(-c2ccccc2)n1C	i	i	i	i	i
COC1=C/C(=C/c2c(N)n3c(nc2=O)sc2cc(S(C)(=O)=O)ccc23)C=CC1=O	i	10*	i	i	i
CCN(CC)c1ccc(/C=N/N=C(N)N)c(O)c1	-5.5*	7.8*	i	i	i
COc1ccc(-c2cnnc(N/N=C/c3ccc(C)o3)n2)cc1	-5.2*	i	i	i	i
Cc1c(NC(=O)C2CCCN(S(=O)(=O)c3cnc[nH]3)C2)c(=O)n(-c2ccccc2)n1C (centres undefined)	-7.3*	i	i	i	i

Screens: PubChem BioAssay, Johns Hopkins Ion Channel Center
